Results as given in ChEMBL document CHEMBL1687785, “ampG gene of Pseudomonas aeruginosa and its role in β-lactamase expression” (2010).
Values after ≈ are worked out from the molar mass of the structure shown.

Columns and labels:
Type in all cases: functional
Pseudomonas aeruginosa [1] = test: Antimicrobial activity against ampG deficient Pseudomonas aeruginosa PAK harboring pZY0901 conferring resistance to gentamycin after 16 to 20 hrs by broth microdilution method
Procedure, shortened: (§1)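 CLSI broth microdilution in Mueller-Hinton broth, serial 2-fold antibiotic dilutions. Inoculum about 10^4 cells per well, taken from starter cultures grown to OD600 0.5. MIC was the lowest antibiotic concentration preventing growth after 16 to 20 h at 37°C. Each MIC was determined in triplicate.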

Pseudomonas aeruginosa [2] = test: Antimicrobial activity against ampG deficient Pseudomonas aeruginosa PAK harboring pZY0901 conferring resistance to gentamycin after 16 to 20 hrs by broth microdilution method in presence of 120 uM carbonyl cyanide m-chlorophenyl-hydrazone
Procedure, shortened: (§2)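 CLSI broth microdilution in Mueller-Hinton broth with serial antibiotic dilutions. CCCP was added from a 10 mM DMSO stock to 120 μM final, then the bacterial culture was added as inoculum (about 10^4 cells from OD600 0.5 starter cultures). MIC was the lowest concentration preventing growth after 16 to 20 h at 37°C, run in triplicate.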

Pseudomonas aeruginosa [3] = test: Antimicrobial activity against ampG deficient Pseudomonas aeruginosa PAK harboring pUCP24 conferring resistance to gentamycin after 16 to 20 hrs by broth microdilution method in presence of 120 uM carbonyl cyanide m-chlorophenyl-hydrazone; procedure, shortened: as §2
Pseudomonas aeruginosa [4] = test: Antimicrobial activity against Pseudomonas aeruginosa PAO1 after 16 to 20 hrs by broth microdilution method in presence of 120 uM carbonyl cyanide m-chlorophenyl-hydrazone
Procedure, shortened: (§3)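 CLSI broth microdilution in Mueller-Hinton broth with CCCP added from a 10 mM DMSO stock to 120 μM final, alongside 2-fold serial antibiotic dilutions. Inoculum from starter cultures grown to OD600 0.5. MIC is the lowest concentration preventing growth after 16-20 h at 37°C. Triplicate.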

Pseudomonas aeruginosa [5] = test: Antimicrobial activity against ampG deficient Pseudomonas aeruginosa PAO1 after 16 to 20 hrs by broth microdilution method in presence of 120 uM carbonyl cyanide m-chlorophenyl-hydrazone; procedure, shortened: as §2
Pseudomonas aeruginosa [6] = test: Antimicrobial activity against ampG deficient Pseudomonas aeruginosa PAO1 after 16 to 20 hrs by broth microdilution method; procedure, shortened: as §1
Pseudomonas aeruginosa [7] = test: Antimicrobial activity against ampGh1 deficient Pseudomonas aeruginosa PAK after 16 to 20 hrs by broth microdilution method; procedure, shortened: as §1
Pseudomonas aeruginosa [8] = test: Antimicrobial activity against ampG, ampGh1 deficient Pseudomonas aeruginosa PAK after 16 to 20 hrs by broth microdilution method; procedure, shortened: as §1
Pseudomonas aeruginosa [9] = test: Antimicrobial activity against ampG deficient Pseudomonas aeruginosa PAO1 harboring pUCP24 conferring resistance to gentamycin after 16 to 20 hrs by broth microdilution method; procedure, shortened: as §1
Pseudomonas aeruginosa [10] = test: Antimicrobial activity against ampD, ampDh2, ampDh3 and ampGh1 deficient Pseudomonas aeruginosa PAO1 after 16 to 20 hrs by broth microdilution method; procedure, shortened: as §1
Pseudomonas aeruginosa [11] = test: Antimicrobial activity against ampGh1 deficient Pseudomonas aeruginosa PAO1 after 16 to 20 hrs by broth microdilution method in presence of 120 uM carbonyl cyanide m-chlorophenyl-hydrazone
Procedure, shortened: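 Serial 2-fold dilutions of β-lactam in Mueller-Hinton broth with CCCP added from a 10 mM DMSO stock to 120 μM final; inoculum about 10^4 cells from cultures grown to OD600 0.5; MIC taken as lowest concentration preventing growth after 16 to 20 h at 37°C; triplicate.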

Pseudomonas aeruginosa [12] = test: Antimicrobial activity against ampD, […], ampDh2 deficient Pseudomonas aeruginosa PAO1 after 16 to 20 hrs by broth microdilution method; procedure, shortened: as §1
Pseudomonas aeruginosa [13] = test: Antimicrobial activity against ampGh1 deficient Pseudomonas aeruginosa PAO1 after 16 to 20 hrs by broth microdilution method; procedure, shortened: as §1
Pseudomonas aeruginosa [14] = test: Antimicrobial activity against ampD, ampDh2, ampDh3 and ampG deficient Pseudomonas aeruginosa PAO1 harboring pZY0901 conferring resistance to gentamycin after 16 to 20 hrs by broth microdilution method in presence of 120 uM carbonyl cyanide m-chlorophenyl-hydrazone; procedure, shortened: as §2
Pseudomonas aeruginosa [15] = test: Antimicrobial activity against ampG deficient Pseudomonas aeruginosa PAO1 harboring pZY0901 conferring resistance to gentamycin after 16 to 20 hrs by broth microdilution method in presence of 120 uM carbonyl cyanide m-chlorophenyl-hydrazone; procedure, shortened: as §2
Pseudomonas aeruginosa [16] = test: Antimicrobial activity against ampD, ampDh2, ampDh3 and ampG deficient Pseudomonas aeruginosa PAO1 after 16 to 20 hrs by broth microdilution method; procedure, shortened: as §1
Pseudomonas aeruginosa [17] = test: Antimicrobial activity against ampG deficient Pseudomonas aeruginosa PAO1 harboring pUCP24 conferring resistance to gentamycin after 16 to 20 hrs by broth microdilution method in presence of 120 uM carbonyl cyanide m-chlorophenyl-hydrazone; procedure, shortened: as §2
Pseudomonas aeruginosa [18] = test: Antimicrobial activity against ampD, ampDh2, ampDh3 and ampG deficient Pseudomonas aeruginosa PAO1 harboring pZY0901 conferring resistance to gentamycin after 16 to 20 hrs by broth microdilution method; procedure, shortened: as §1
Pseudomonas aeruginosa [19] = test: Antimicrobial activity against ampG, ampGh1 deficient Pseudomonas aeruginosa PAO1 after 16 to 20 hrs by broth microdilution method; procedure, shortened: as §1
Pseudomonas aeruginosa [20] = test: Antimicrobial activity against ampG deficient Pseudomonas aeruginosa PAO1 harboring pZY0908 conferring resistance to gentamycin after 16 to 20 hrs by broth microdilution method; procedure, shortened: as §1
Pseudomonas aeruginosa [21] = test: Antimicrobial activity against ampG, ampGh1 deficient Pseudomonas aeruginosa PAK after 16 to 20 hrs by broth microdilution method in presence of 120 uM carbonyl cyanide m-chlorophenyl-hydrazone; procedure, shortened: as §2
Pseudomonas aeruginosa [22] = test: Antimicrobial activity against Pseudomonas aeruginosa PAK after 16 to 20 hrs by broth microdilution method
Procedure, shortened: (§4)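 CLSI broth microdilution: 2-fold serial antibiotic dilutions in Mueller-Hinton broth, inoculated with about 10^4 cells per 100 μl from starter cultures grown to OD600 0.5. MIC is the lowest concentration preventing growth after 16-20 h at 37°C. Triplicate.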

Pseudomonas aeruginosa [23] = test: Antimicrobial activity against Pseudomonas aeruginosa PAO1 after 16 to 20 hrs by broth microdilution method; procedure, shortened: as §4
Pseudomonas aeruginosa [24] = test: Antimicrobial activity against ampD, ampDh2, ampDh3 and ampGh1 deficient Pseudomonas aeruginosa PAO1 after 16 to 20 hrs by broth microdilution method in presence of 120 uM carbonyl cyanide m-chlorophenyl-hydrazone; procedure, shortened: as §2
Pseudomonas aeruginosa [25] = test: Antimicrobial activity against ampG deficient Pseudomonas aeruginosa PAK after 16 to 20 hrs by broth microdilution method in presence of 120 uM carbonyl cyanide m-chlorophenyl-hydrazone; procedure, shortened: as §2
Pseudomonas aeruginosa [26] = test: Antimicrobial activity against ampD, ampDh2, ampDh3 and ampG deficient Pseudomonas aeruginosa PAO1 harboring pUCP24 conferring resistance to gentamycin after 16 to 20 hrs by broth microdilution method in presence of 120 uM carbonyl cyanide m-chlorophenyl-hydrazone; procedure, shortened: as §2
Pseudomonas aeruginosa [27] = test: Antimicrobial activity against ampD, ampDh2, ampDh3 and ampG deficient Pseudomonas aeruginosa PAO1 harboring pUCP24 conferring resistance to gentamycin after 16 to 20 hrs by broth microdilution method; procedure, shortened: as §1
Pseudomonas aeruginosa [28] = test: Antimicrobial activity against ampD, ampDh2, ampDh3 and ampG deficient Pseudomonas aeruginosa PAO1 after 16 to 20 hrs by broth microdilution method in presence of 120 uM carbonyl cyanide m-chlorophenyl-hydrazone; procedure, shortened: as §2
Pseudomonas aeruginosa [29] = test: Antimicrobial activity against ampG deficient Pseudomonas aeruginosa PAK after 16 to 20 hrs by broth microdilution method; procedure, shortened: as §1
Pseudomonas aeruginosa [30] = test: Antimicrobial activity against ampD, ampDh2, ampDh3 deficient Pseudomonas aeruginosa PAO1 after 16 to 20 hrs by broth microdilution method in presence of 120 uM carbonyl cyanide m-chlorophenyl-hydrazone; procedure, shortened: as §2
Escherichia coli [31] = test: Antimicrobial activity against kanamycin resistant Escherichia coli SNO301-1 harboring pEC1C carrying ampC, ampR from Enterobacter cloacae after 16 to 20 hrs by broth microdilution method
Procedure, shortened: (§5)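 CLSI broth microdilution: serial 2-fold β-lactam dilutions in Mueller-Hinton broth, inoculum about 10^4 cells from starter cultures at OD600 0.5; MIC read as lowest concentration preventing growth after 16 to 20 h at 37°C; triplicate determinations.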

Pseudomonas aeruginosa [32] = test: Antimicrobial activity against ampGh1 deficient Pseudomonas aeruginosa PAK after 16 to 20 hrs by broth microdilution method in presence of 120 uM carbonyl cyanide m-chlorophenyl-hydrazone; procedure, shortened: as §2
Escherichia coli [33] = test: Antimicrobial activity against tetracycline resistant Escherichia coli SNO301-1 harboring pEC1C carrying ampC, ampR from Enterobacter cloacae after 16 to 20 hrs by broth microdilution method; procedure, shortened: as §5
Pseudomonas aeruginosa [34] = test: Antimicrobial activity against ampG deficient Pseudomonas aeruginosa PAK harboring pUCP24 conferring resistance to gentamycin after 16 to 20 hrs by broth microdilution method; procedure, shortened: as §1
Pseudomonas aeruginosa [35] = test: Antimicrobial activity against Pseudomonas aeruginosa PAK after 16 to 20 hrs by broth microdilution method in presence of 120 uM carbonyl cyanide m-chlorophenyl-hydrazone; procedure, shortened: as §3
Pseudomonas aeruginosa [36] = test: Antimicrobial activity against ampG deficient Pseudomonas aeruginosa PAO1 harboring pZY0901 conferring resistance to gentamycin after 16 to 20 hrs by broth microdilution method; procedure, shortened: as §1
Escherichia coli [37] = test: Antimicrobial activity against gentamycin resistant Escherichia coli SNO301-1 harboring pEC1C carrying ampC, ampR from Enterobacter cloacae after 16 to 20 hrs by broth microdilution method; procedure, shortened: as §5
Pseudomonas aeruginosa [38] = test: Antimicrobial activity against ampG, ampGh1 deficient Pseudomonas aeruginosa PAO1 after 16 to 20 hrs by broth microdilution method in presence of 120 uM carbonyl cyanide m-chlorophenyl-hydrazone; procedure, shortened: as §2

CO/N=C(\C(=O)N[C@@H]1C(=O)N2C(C(=O)O)=C(COC(C)=O)CS[C@H]12)c1csc(N)n1 [CEFOTAXIME]
MIC (Pseudomonas aeruginosa [1]): 512 µg/mL (≈ 1120 µM)
MIC (Pseudomonas aeruginosa [2]): 256 µg/mL
MIC (Pseudomonas aeruginosa [3]): 4 µg/mL
MIC (Pseudomonas aeruginosa [4]): 8 µg/mL
MIC (Pseudomonas aeruginosa [5]): 4 µg/mL
MIC (Pseudomonas aeruginosa [6]): 8 µg/mL (≈ 17.6 µM)
MIC (Pseudomonas aeruginosa [7]): 8 µg/mL (≈ 17.6 µM)
MIC (Pseudomonas aeruginosa [8]): 8 µg/mL (≈ 17.6 µM)
MIC (Pseudomonas aeruginosa [9]): 8 µg/mL (≈ 17.6 µM)
MIC (Pseudomonas aeruginosa [10]): 256 µg/mL (≈ 562 µM)
MIC (Pseudomonas aeruginosa [11]): 8 µg/mL
MIC (Pseudomonas aeruginosa [12]): 512 µg/mL (≈ 1120 µM)
MIC (Pseudomonas aeruginosa [13]): 16 µg/mL (≈ 35.1 µM)
MIC (Pseudomonas aeruginosa [14]): 64 µg/mL
MIC (Pseudomonas aeruginosa [15]): 128 µg/mL
MIC (Pseudomonas aeruginosa [16]): 4 µg/mL (≈ 8.78 µM)
MIC (Pseudomonas aeruginosa [17]): 4 µg/mL
MIC (Pseudomonas aeruginosa [18]): 512 µg/mL (≈ 1120 µM)
MIC (Pseudomonas aeruginosa [19]): 8 µg/mL (≈ 17.6 µM)
MIC (Pseudomonas aeruginosa [20]): 8 µg/mL (≈ 17.6 µM)
MIC (Pseudomonas aeruginosa [21]): 4 µg/mL
MIC (Pseudomonas aeruginosa [22]): 8 µg/mL (≈ 17.6 µM)
MIC (Pseudomonas aeruginosa [23]): 16 µg/mL (≈ 35.1 µM)
MIC (Pseudomonas aeruginosa [24]): 64 µg/mL
MIC (Pseudomonas aeruginosa [25]): 4 µg/mL
MIC (Pseudomonas aeruginosa [26]): 4 µg/mL
MIC (Pseudomonas aeruginosa [27]): 4 µg/mL (≈ 8.78 µM)
MIC (Pseudomonas aeruginosa [28]): 4 µg/mL
MIC (Pseudomonas aeruginosa [29]): 8 µg/mL (≈ 17.6 µM)
MIC (Pseudomonas aeruginosa [30]): 64 µg/mL
MIC (Escherichia coli [31]): 64 µg/mL (≈ 141 µM)
MIC (Pseudomonas aeruginosa [32]): 8 µg/mL
MIC (Escherichia coli [33]): < 2 µg/mL
MIC (Pseudomonas aeruginosa [34]): 4 µg/mL (≈ 8.78 µM)
MIC (Pseudomonas aeruginosa [35]): 8 µg/mL
MIC (Pseudomonas aeruginosa [36]): 256 µg/mL (≈ 562 µM)
MIC (Escherichia coli [37]): 32 µg/mL (≈ 70.3 µM)
MIC (Pseudomonas aeruginosa [38]): 4 µg/mL

CC(C)(O/N=C(\C(=O)N[C@@H]1C(=O)N2C(C(=O)[O-])=C(C[n+]3ccccc3)CS[C@H]12)c1csc(N)n1)C(=O)O [CEFTAZIDIME]
MIC (Pseudomonas aeruginosa [1]): 32 µg/mL (≈ 58.5 µM)
MIC (Pseudomonas aeruginosa [6]): 1 µg/mL (≈ 1.83 µM)
MIC (Pseudomonas aeruginosa [7]): 1 µg/mL (≈ 1.83 µM)
MIC (Pseudomonas aeruginosa [8]): 1 µg/mL (≈ 1.83 µM)
MIC (Pseudomonas aeruginosa [9]): 1 µg/mL (≈ 1.83 µM)
MIC (Pseudomonas aeruginosa [10]): 32 µg/mL (≈ 58.5 µM)
MIC (Pseudomonas aeruginosa [12]): 32 µg/mL (≈ 58.5 µM)
MIC (Pseudomonas aeruginosa [13]): 1 µg/mL (≈ 1.83 µM)
MIC (Pseudomonas aeruginosa [16]): 1 µg/mL (≈ 1.83 µM)
MIC (Pseudomonas aeruginosa [18]): 32 µg/mL (≈ 58.5 µM)
MIC (Pseudomonas aeruginosa [19]): 1 µg/mL (≈ 1.83 µM)
MIC (Pseudomonas aeruginosa [20]): 1 µg/mL (≈ 1.83 µM)
MIC (Pseudomonas aeruginosa [22]): 1 µg/mL (≈ 1.83 µM)
MIC (Pseudomonas aeruginosa [23]): 1 µg/mL (≈ 1.83 µM)
MIC (Pseudomonas aeruginosa [27]): 1 µg/mL (≈ 1.83 µM)
MIC (Pseudomonas aeruginosa [29]): 1 µg/mL (≈ 1.83 µM)
MIC (Pseudomonas aeruginosa [34]): 1 µg/mL (≈ 1.83 µM)
MIC (Pseudomonas aeruginosa [36]): 16 µg/mL (≈ 29.3 µM)
